Assay results reported in ChEMBL document CHEMBL4825737, “Design, synthesis, and biological evaluation of novel 6-(pyridin-3-yl) quinazolin-4(3H)-one derivatives as potential anticancer agents via PI3K inhibition” (Bioorg Med Chem, 2021).
Each block holds one compound with its values, some of them ahead of it. The source made the active and inactive calls. The calls are words filed in the database; no cut-off is given here.

Key:
SH-SY5Y = test: Antiproliferative activity against human SH-SY5Y assessed as reduction in cell viability measured after 72 hrs by flow cytometry analysis; type: functional, cell-based
Outline: (§1)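 Cells in RPMI 1640 with 10% FBS and penicillin/streptomycin/amphotericin B, seeded at 2.5–3 × 10⁴ per well. Grown adherent in fresh medium for 24 h, then exposed to a range of compound concentrations for 72 h. Living cell numbers counted by flow cytometry; IC50 calculated. Mean ± SD from three experiments.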

[1] = Antiproliferative activity against human LM3 cells assessed as reduction in cell viability measured after 72 hrs by flow cytometry analysis; type: functional, cell-based; settings: GILM3, 72 h; outline: as §1
HCC827 [2] = test: Antiproliferative activity against human HCC827 cells assessed as reduction in cell viability measured after 72 hrs by flow cytometry analysis; type: functional, cell-based; settings: HCC827, 72 h; outline: as §1
HEL = test: Antiproliferative activity against human HEL cells assessed as reduction in cell viability measured after 72 hrs by flow cytometry analysis; type: functional, cell-based; outline: as §1
HCC827 [3] = test: Induction of apoptosis in human HCC827 cells assessed as early apoptotic cells at 4 uM incubated for 48 hrs by annexin V-FITC and propidium iodide staining based flow cytometry analysis (reference value: 2.69%); type: functional
HCC827 [4] = test: Induction of apoptosis in human HCC827 cells assessed as necrotic cells at 2 uM incubated for 48 hrs by annexin V-FITC and propidium iodide staining based flow cytometry analysis (reference value: 2.57%); type: functional
HCC827 [5] = test: Induction of apoptosis in human HCC827 cells assessed as reduction in Cyclin-B1 expression at 1 to 4 uM incubated for 24 hrs by Western blot analysis; type: functional, cell-based; settings: dose 1-4 µM
Outline: (§2)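 HCC827 cells treated with a range of compound concentrations for 24 h. Western blot for G2/M-associated proteins with GAPDH as loading control. Bands quantified by densitometry; mean ± SD, n = 3, compared with control.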

HCC827 [6] = test: Induction of apoptosis in human HCC827 cells assessed as early apoptotic cells at 1 uM incubated for 48 hrs by annexin V-FITC and propidium iodide staining based flow cytometry analysis (reference value: 2.69%); type: functional
HCC827 [7] = test: Induction of apoptosis in human HCC827 cells assessed as early apoptotic cells at 2 uM incubated for 48 hrs by annexin V-FITC and propidium iodide staining based flow cytometry analysis (reference value: 2.69%); type: functional
L02 = test: Antiproliferative activity against human HL7702 cells assessed as reduction in cell viability measured after 72 hrs by flow cytometry analysis; type: functional, cell-based; settings: L02, 72 h; outline: as §1
HCC827 [8] = test: Induction of apoptosis in human HCC827 cells assessed as reduction in p-CHK1 expression at 1 to 4 uM incubated for 24 hrs by Western blot analysis; type: functional, cell-based; settings: dose 1-4 µM; outline: as §2
HCC827 [9] = test: Induction of apoptosis in human HCC827 cells assessed as late apoptotic cells at 1 uM incubated for 48 hrs by annexin V-FITC and propidium iodide staining based flow cytometry analysis (reference value: 0.56%); type: functional
HCC827 [10] = test: Induction of apoptosis in human HCC827 cells assessed as viable cells at 2 uM incubated for 48 hrs by annexin V-FITC and propidium iodide staining based flow cytometry analysis (reference value: 94.16%); type: functional; settings: read-out: Activity
[11] = Inhibition of PI3K in human HCC827 cells assessed as decrease in phosphorylation incubated for 24 hrs by cell PI3 kinase activity photometric assay; type: cell-based; settings: HCC827, 24 h
Outline: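 Human NSCLC HCC827 cells grown in RPMI 1640 with 10% FBS and antibiotics-antimycotics, exposed to a range of concentrations for 24 h. Cells washed with Reagent A, lysed with Reagent B, protein measured by Bradford, then 100 μg lysate protein per group used in a cell PI3K assay kit for kinase activity. IC50 given as mean ± SD of three separate experiments.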

HCC827 [12] = test: Induction of apoptosis in human HCC827 cells assessed as upregulation of Bax by Western blot analysis; type: functional, cell-based
Outline: (§3)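 HCC827 cells treated with a range of compound concentrations. Western blot for mitochondrial apoptosis proteins with GAPDH as loading control. Bands quantified by densitometry; mean ± SD, n = 3, compared with vehicle control.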

HCC827 [13] = test: Induction of apoptosis in human HCC827 cells assessed as late apoptotic cells at 4 uM incubated for 48 hrs by annexin V-FITC and propidium iodide staining based flow cytometry analysis (reference value: 0.56%); type: functional
HCC827 [14] = test: Induction of apoptosis in human HCC827 cells assessed as viable cells at 1 uM incubated for 48 hrs by annexin V-FITC and propidium iodide staining based flow cytometry analysis (reference value: 94.16%); type: functional; settings: read-out: Activity
HCC827 [15] = test: Induction of cell cycle arrest in human HCC827 cells assessed as accumulation at G2 phase incubated for 24 hrs by […]PI assay; type: functional, cell-based; settings: dose 1-4 µM
Outline: (§4)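 HCC827 cells held 12 h in medium without FBS, then treated for 24 h. Fixed overnight in 70% ethanol and stained with propidium iodide plus RNase for 30 min in the dark at room temperature. Cell cycle distribution read by flow cytometry.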

HCC827 [16] = test: Inhibition of PI3K signalling in human HCC827 cells assessed as decrease in phosphorylation of mTOR at Ser2448 at 1 to 4 uM incubated for 24 hrs by Western blot analysis; type: cell-based; settings: dose 1-4 µM
Outline: (§5)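 HCC827 cells treated with different compound concentrations for 24 h. Phospho-protein levels measured by Western blot. Mean ± SD from three parallel experiments, compared with DMSO control.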

HCC827 [17] = test: Induction of apoptosis in human HCC827 cells assessed as reduction in CHK1 expression at 1 to 4 uM incubated for 24 hrs by Western blot analysis; type: functional, cell-based; settings: dose 1-4 µM; outline: as §2
HCC827 [18] = test: Induction of apoptosis in human HCC827 cells assessed as downregulation of Bcl-2 by Western blot analysis; type: functional, cell-based; outline: as §3
HCC827 [19] = test: Induction of apoptosis in human HCC827 cells assessed as upregulation of cleaved-caspase 9 by Western blot analysis; type: functional, cell-based; outline: as §3
HCC827 [20] = test: Induction of apoptosis in human HCC827 cells assessed as viable cells at 4 uM incubated for 48 hrs by annexin V-FITC and propidium iodide staining based flow cytometry analysis (reference value: 94.16%); type: functional; settings: read-out: Activity
HCC827 [21] = test: Induction of apoptosis in human HCC827 cells assessed as upregulation of cleaved-PRAP by Western blot analysis; type: functional, cell-based; outline: as §3
HCC827 [22] = test: Induction of apoptosis in human HCC827 cells assessed as late apoptotic cells at 2 uM incubated for 48 hrs by annexin V-FITC and propidium iodide staining based flow cytometry analysis (reference value: 0.56%); type: functional
HCC827 [23] = test: Induction of apoptosis in human HCC827 cells assessed as necrotic cells at 4 uM incubated for 48 hrs by annexin V-FITC and propidium iodide staining based flow cytometry analysis (reference value: 2.57%); type: functional
HCC827 [24] = test: Inhibition of PI3K signalling in human HCC827 cells assessed as decrease in phosphorylation of Akt at Ser473 at 1 to 4 uM incubated for 24 hrs by Western blot analysis; type: cell-based; settings: dose 1-4 µM; outline: as §5
HCC827 [25] = test: Induction of apoptosis in human HCC827 cells assessed as necrotic cells at 1 uM incubated for 48 hrs by annexin V-FITC and propidium iodide staining based flow cytometry analysis (reference value: 2.57%); type: functional
HCC827 [26] = test: Inhibition of PI3K signalling in human HCC827 cells assessed as decrease in phosphorylation of GSKbeta at Ser9 at 1 to 4 uM incubated for 24 hrs by Western blot analysis; type: cell-based; settings: dose 1-4 µM; outline: as §5
HCC827 [27] = test: Induction of cell cycle arrest in human HCC827 cells assessed as decrease in G1 phase incubated for 24 hrs by […]PI assay; type: functional, cell-based; settings: dose 1-4 µM; outline: as §4
HCC827 [28] = test: Induction of apoptosis in human HCC827 cells assessed as reduction in c-Myc expression at 1 to 4 uM incubated for 24 hrs by Western blot analysis; type: functional, cell-based; settings: dose 1-4 µM; outline: as §2

IC50 (SH-SY5Y): > 40 µM | IC50 (HCC827 [2]): > 40 µM
Compound: CCCCC(=O)Nc1ccc(-c2ccc3ncn(Cc4ccccc4)c(=O)c3c2)cn1
IC50 [1]: > 40 µM | IC50 (HEL): > 40 µM

IC50 (SH-SY5Y): > 40 µM | IC50 (HCC827 [2]): > 40 µM
Compound: CCC(=O)Nc1ccc(-c2ccc3ncn(Cc4ccccc4)c(=O)c3c2)cn1
IC50 [1]: > 40 µM | IC50 (HEL): > 40 µM

IC50 (SH-SY5Y): > 40 µM | IC50 (HCC827 [2]): > 40 µM
Compound: COCC(=O)Nc1ccc(-c2ccc3ncn(Cc4ccccc4)c(=O)c3c2)cn1
IC50 [1]: > 40 µM | IC50 (HEL): > 40 µM

IC50 (SH-SY5Y): > 40 µM | IC50 (HCC827 [2]): > 40 µM
Compound: CC(C)(C)C(=O)Nc1ccc(-c2ccc3ncn(Cc4ccccc4)c(=O)c3c2)cn1
IC50 [1]: > 40 µM | IC50 (HEL): > 40 µM

IC50 (SH-SY5Y): > 40 µM | IC50 (HCC827 [2]): > 40 µM
Compound: CCCCC(=O)Nc1ccc(-c2ccc3ncn(Cc4ccc5c(c4)OCO5)c(=O)c3c2)cn1
IC50 [1]: > 40 µM | IC50 (HEL): > 40 µM

Further lines, the compound ahead of its results:

Compound: CCC(=O)Nc1ccc(-c2ccc3ncn(CC(=O)N4CCOCC4)c(=O)c3c2)cn1
IC50 (SH-SY5Y): > 40 µM | IC50 [1]: > 40 µM | IC50 (HCC827 [2]): > 40 µM | IC50 (HEL): > 40 µM

Compound: O=C(c1ccccc1)N(C(=O)c1ccccc1)c1ccc(-c2ccc3ncn(Cc4ccccc4)c(=O)c3c2)cn1
Activity (HCC827 [3]): 27.87% | IC50 (SH-SY5Y): 2.13 µM | Activity (HCC827 [4]): 6.66% | Activity (HCC827 [5]): Active | Activity (HCC827 [6]): 11.77% | Activity (HCC827 [7]): 19.16% | IC50 (L02): 8.66 µM | Activity (HCC827 [8]): Active | Activity (HCC827 [9]): 13.57% | viability at 2 µM (HCC827 [10]): 58.5% | IC50 [11]: 0.072 µM | Activity (HCC827 [12]): Dose-Dependent Effect | IC50 [1]: 2.65 µM | Activity (HCC827 [13]): 11.28% | viability at 1 µM (HCC827 [14]): 68.2% | Activity (HCC827 [15]): Dose-Dependent Effect | inhibition (HCC827 [16]): Active | IC50 (HCC827 [2]): 1.12 µM | Activity (HCC827 [17]): Active | Activity (HCC827 [18]): Active | Activity (HCC827 [19]): Dose-Dependent Effect | viability at 4 µM (HCC827 [20]): 54.8% | IC50 (HEL): 2.01 µM | Activity (HCC827 [21]): Dose-Dependent Effect | Activity (HCC827 [22]): 15.63% | Activity (HCC827 [23]): 6.05% | inhibition (HCC827 [24]): Active | Activity (HCC827 [25]): 6.47% | inhibition (HCC827 [26]): Active | Activity (HCC827 [27]): Dose-Dependent Effect | Activity (HCC827 [28]): Active

Compound: COC[C@H]1OC(=O)c2coc3c2[C@@]1(C)C1=C(C3=O)[C@@H]2CCC(=O)[C@@]2(C)C[C@H]1OC(C)=O [WORTMANNIN]
IC50 [11]: 0.018 µM

Compound: Cn1c(=O)n(-c2ccc(C(C)(C)C#N)cc2)c2c3cc(-c4cnc5ccccc5c4)ccc3ncc21 [DACTOLISIB]
IC50 (SH-SY5Y): 0.79 µM | IC50 [1]: 1.31 µM | IC50 (HCC827 [2]): 0.53 µM | IC50 (HEL): 0.29 µM
